IMP-1 inhibitor = inhibitors of Pseudomonas aeruginosa IMP-1 metallo-beta-lactamase | 290,000 compounds, 0.45% hits | inhibition, % at 5.6 µM | purified IMP-1, nitrocefin hydrolysis, epi-absorbance fluorescence | AID 1556;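 active = inhibition above the mean plus 3 SD of all compounds in the same screening run, cut at about 4.5% in these data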;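 note: 0% = IMP-1 with DMSO and 100% = DMSO wells lacking enzyme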
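System – purified recombinant IMP-1 beta-lactamase · Input – IMP-1 dispensed at 0.2 nM · Timing – 15 min preincubation plus 25 min reaction at 25 °C · Signal – Epi-absorbance fluorescence, 480 nm excitation, 530 nm emission · Measure – percent IMP-1 inhibition derived from blank-referenced optical density · Controls – Enzyme-plus-DMSO low control, enzyme-free DMSO high control · Replication – singlicate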
VIM-2 inh = blocks Pseudomonas aeruginosa VIM-2 metallo-beta-lactamase | purified VIM-2, nitrocefin hydrolysis, epi-absorbance fluorescence | inhibition, % at 5.6 µM | 290,000 compounds, 0.89% hits;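 active = inhibition above the mean of all tested compounds plus 3 SD, cutoff set per screening run, cut at about 7.5% in these data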;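 note: red hydrolysis product quenches plate fluorescence so inhibitors raise well fluorescence; 0% = enzyme with DMSO and 100% = DMSO without enzyme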
DNA FID counter = displaces DNA intercalator in HCV helicase counter-screen; DNA fluorescent intercalator displacement, fluorescence; inhibition, % at 7.9 µM; 290,000 compounds, 0.17% hits; AID 1845; in the data active = inhibition above about 37%;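 note: 0% = vehicle and 100% = reference compound; higher means more ethidium bromide displaced from hairpin DNA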
NS3 helicase inh = HCV NS3 helicase inhibition | NS3 helicase DNA unwinding, Cy5 molecular beacon fluorescence | inhibition, % at 10.9 µM | 290,000 compounds, 0.56% hits | AID 1800;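 active = inhibition above the mean of all tested compounds plus 3 SD, set per campaign, cut at about 35% in these data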;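 note: 0% = DMSO wells and 100% = thioflavine S control wells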
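Measured by: Cy5 fluorescence, 0 and 60 min reads / Assay system: NS3 helicase fragment of HCV / Control set: low DMSO, high thioflavine S at 110 µM / Times: 1 h reaction at 25 °C, ATP-initiated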
SUMO HTRF inh = SUMOylation inhibition. P63279. inhibition, % at 35 µM. 290,000 compounds, 0.36% hits. HTRF SUMOylation assay, SAE1/SAE2 + UBC9, in vitro; in the data active = inhibition above about 50%, passing the limit was not always enough
Target sequence (P63279 whole entry, looked up): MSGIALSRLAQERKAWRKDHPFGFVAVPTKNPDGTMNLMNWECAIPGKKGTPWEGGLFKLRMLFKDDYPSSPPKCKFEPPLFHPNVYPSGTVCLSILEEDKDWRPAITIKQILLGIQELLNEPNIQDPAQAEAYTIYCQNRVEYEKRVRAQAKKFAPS
An asterisk follows results filed as active. Only some compounds are listed: those with a hit (about 2.1% of all), similar ones and a draw of the others.

`CCCN(CCC)CCCNC(=S)Nc1ccc2nc(N3CCCC3)cc(C)c2c1` gave IMP-1 inhibitor -1, VIM-2 inh 5, DNA FID counter 43*, NS3 helicase inh 1 and SUMO HTRF inh -8.
`O=C(OCc1ccc(F)cc1)c1ccc2c(c1)-c1ccccc1C2=O` gave IMP-1 inhibitor 4.6*, VIM-2 inh -2, DNA FID counter 1, NS3 helicase inh -1 and SUMO HTRF inh 4.
Screening CN(C)CCc1cc2c(c3c1ccc1ccccc13)OCO2 returned IMP-1 inhibitor -3, VIM-2 inh 6, DNA FID counter 43*, NS3 helicase inh -52 and SUMO HTRF inh 7.
CCCOc1ccc(CNC(=O)C2CCN(c3nnc(N4CCCC4=O)s3)CC2)cc1 was read as IMP-1 inhibitor -1, VIM-2 inh -2, DNA FID counter -7, NS3 helicase inh -1 and SUMO HTRF inh 6.
Cc1ccc(NC(=O)c2c(-c3c(F)cccc3Cl)noc2C)cc1F was read as IMP-1 inhibitor 41*, VIM-2 inh 7, DNA FID counter 0, NS3 helicase inh 1 and SUMO HTRF inh 8.
For CCCCNC(=O)c1cn(CC)c2cc(N3CCN(C)CC3)c(F)cc2c1=O the results were IMP-1 inhibitor -2, VIM-2 inh 3, DNA FID counter 11, NS3 helicase inh -8 and SUMO HTRF inh 7.
COc1ccc(N2CCc3c(C)nc4c(OC)cccc4c32)cc1 was read as IMP-1 inhibitor -2, VIM-2 inh 12*, DNA FID counter 4, NS3 helicase inh -6 and SUMO HTRF inh 0.
For FC(F)(F)c1ccccc1/C=N/n1c(COc2ccccc2)n[nH]c1=S the results were IMP-1 inhibitor -3, VIM-2 inh -1, DNA FID counter -19, NS3 helicase inh 15 and SUMO HTRF inh -21.
Screening O=C(O)c1ccc(S(=O)(=O)c2ccc3c(c2)C(=O)N(NC(=O)c2ccccc2)C3=O)cc1 returned IMP-1 inhibitor 5.1*, VIM-2 inh -2, DNA FID counter -2, NS3 helicase inh -16 and SUMO HTRF inh 3.
CC(=O)c1ccc(Nc2cc(C)nc3ccc(C)cc23)cc1 was read as IMP-1 inhibitor -1, VIM-2 inh 8.4*, DNA FID counter 7, NS3 helicase inh 4 and SUMO HTRF inh 20.
For CC1=Nc2ccccc2/C1=C/c1c(N)n2c(S(=O)(=O)C(C)C)nsc2nc1=O the results were IMP-1 inhibitor 0, VIM-2 inh 2, DNA FID counter -25, NS3 helicase inh 30 and SUMO HTRF inh 1.
CCC(=O)N1N=C(c2ccc(Cl)cc2)CC1c1ccco1 (stereo not given) was read as IMP-1 inhibitor -3, VIM-2 inh 9.5*, DNA FID counter -32, NS3 helicase inh 7 and SUMO HTRF inh 15.
Cc1cc(C)cc(N2C(=O)CC(Sc3nnnn3-c3ccccc3)C2=O)c1 (stereo not given) was read as IMP-1 inhibitor 7.2*, VIM-2 inh -2, DNA FID counter -17, NS3 helicase inh -2 and SUMO HTRF inh 12.
For COCCNC(=O)c1cccc(OC2CCN(C(C)COc3ccccc3)CC2)c1 (stereo not given) the results were IMP-1 inhibitor -3, VIM-2 inh -1, DNA FID counter 0, NS3 helicase inh -8 and SUMO HTRF inh 0.
`Cc1cc(C(=O)CN2C(=O)c3ccccc3S2(=O)=O)c(C)n1CC1CCCO1` (stereo not given) gave IMP-1 inhibitor 9.4*, VIM-2 inh 6, DNA FID counter -7, NS3 helicase inh 2 and SUMO HTRF inh 5.
COc1ccc(CCNc2c(C)c(C)nc3ncnn23)cc1 was read as IMP-1 inhibitor -2, VIM-2 inh 8.8*, DNA FID counter -7, NS3 helicase inh -7 and SUMO HTRF inh 6.
`CC1(C)Cc2c(sc(NC(=O)c3ccc(C(=O)c4ccccc4)cc3)c2C#N)C(C)(C)N1` gave IMP-1 inhibitor -1, VIM-2 inh -2, DNA FID counter 38*, NS3 helicase inh -85 and SUMO HTRF inh -1.
`Cc1ccc(CNC(=O)CCC2CCCN(Cc3c(C)nn(C(C)C)c3C)C2)o1` (stereo not given) gave IMP-1 inhibitor -2, VIM-2 inh -1, DNA FID counter -3, NS3 helicase inh -2 and SUMO HTRF inh 11.
C=CCOc1c(Br)cc(/C=C2/NC(=S)N(C(C)=O)C2=O)cc1OC was read as IMP-1 inhibitor -3, VIM-2 inh -3, DNA FID counter -2, NS3 helicase inh 24 and SUMO HTRF inh 5.
CCCn1c2ccccc2c2nnc(SCCN3CCOCC3)nc21 was read as IMP-1 inhibitor -3, VIM-2 inh 6, DNA FID counter -18, NS3 helicase inh -1 and SUMO HTRF inh 5.
For O=C(OC(C(=O)O)C(OC(=O)c1ccccc1)C(=O)NCc1ccccc1)c1ccccc1 (stereo not given) the results were IMP-1 inhibitor 6.4*, VIM-2 inh 1, DNA FID counter -36, NS3 helicase inh -3 and SUMO HTRF inh 0.
For CCOC(=O)c1c(C)cc(C)n2c1nc1ccccc12 the results were IMP-1 inhibitor -4, VIM-2 inh 11*, DNA FID counter -5, NS3 helicase inh 4 and SUMO HTRF inh 21.
For Cn1ccsc1=NC(=O)c1cccc(C#N)c1 the results were IMP-1 inhibitor 0, VIM-2 inh 1, DNA FID counter -6, NS3 helicase inh 19 and SUMO HTRF inh -7.
For COc1ccc(C(CNc2ncnc3sc(C)c(C)c23)N(C)C)cc1 (stereo not given) the results were IMP-1 inhibitor 0, VIM-2 inh 8.8*, DNA FID counter 9, NS3 helicase inh -6 and SUMO HTRF inh -2.
CN(CCc1ccccn1)C(=O)CCC1CCCN(C(=O)c2n[nH]c3c2CCCC3)C1 (stereo not given) was read as IMP-1 inhibitor -2, VIM-2 inh -3, DNA FID counter -29, NS3 helicase inh 1 and SUMO HTRF inh 1.
Screening Cc1cc(N2C(=O)C(O)=C(C(=O)c3cc4ccccc4o3)C2c2ccc(OC(C)C)cc2)no1 (stereo not given) returned IMP-1 inhibitor -2, VIM-2 inh -3, DNA FID counter -51, NS3 helicase inh 11 and SUMO HTRF inh -12.
`Cc1nn(CCCC(=O)NCCCN2CCN(C)CC2)c(=O)c2c1sc1ccccc12` gave IMP-1 inhibitor -2, VIM-2 inh 12*, DNA FID counter 19, NS3 helicase inh -5 and SUMO HTRF inh 12.
For Cc1cc(C)cc(-n2c(N)c(C(=O)Nc3c(C)n(C)n(-c4ccccc4)c3=O)c3nc4ccccc4nc32)c1 the results were IMP-1 inhibitor -3, VIM-2 inh -2, DNA FID counter -10, NS3 helicase inh 13 and SUMO HTRF inh -3.
CCSc1nc2ccccc2n1Cc1nc(N)nc(N(C)C)n1 was read as IMP-1 inhibitor -4, VIM-2 inh -2, DNA FID counter -21, NS3 helicase inh 7 and SUMO HTRF inh -2.
CC[C@H](C)[C@@H](CN[C@H](C)CNC)NCCC(c1ccccc1)c1ccccc1 was read as IMP-1 inhibitor -2, VIM-2 inh -2, DNA FID counter 28, NS3 helicase inh -71 and SUMO HTRF inh -10.
